Source: PubChem
Shown are actives, neighbours in structure and some others; about 2.2% of the full set was active somewhere.
Jurkat NFkB inh: inhibitors of the PMA/ionomycin-induced NF-kB reporter in Jurkat cells | inhibition, % at 4 µM | 330,000 compounds, 0.53% hits | PMA/ionomycin-induced NF-kB luciferase reporter, luminescence | AID 435003; in the data active = inhibition above about 50%
NR2E3 ag-1: activates human photoreceptor nuclear receptor NR2E3. Q9Y5X4. GST-NR2E3/biotin-RetCOR TR-FRET, 1536-well. inhibition of corepressor binding, % at 4.78 µM. 320,000 compounds, 0.12% hits. AID 2300;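 active = percent inhibition above the cutoff of mean plus 3 SD of all tested compounds, set per screening campaign, cut at about 20% in these data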
Target sequence (Q9Y5X4 whole entry, looked up): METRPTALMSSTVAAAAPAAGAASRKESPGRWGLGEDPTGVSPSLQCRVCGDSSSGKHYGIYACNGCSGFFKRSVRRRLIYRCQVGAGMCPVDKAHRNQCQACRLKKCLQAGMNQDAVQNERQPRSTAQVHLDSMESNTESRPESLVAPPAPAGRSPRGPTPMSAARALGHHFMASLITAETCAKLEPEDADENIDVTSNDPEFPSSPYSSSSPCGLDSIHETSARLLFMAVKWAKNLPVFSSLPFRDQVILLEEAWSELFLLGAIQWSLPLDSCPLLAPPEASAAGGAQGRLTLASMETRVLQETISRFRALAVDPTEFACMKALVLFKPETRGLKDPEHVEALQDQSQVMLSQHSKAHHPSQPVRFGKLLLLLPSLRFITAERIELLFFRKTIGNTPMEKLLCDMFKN
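Material: NR2E3–RetCOR corepressor complex | Quantity: 1.35 nM GST-tagged NR2E3 final | Schedule: 5 h at 4 °C | Replication: Singlicate compound wells | Reagent: RetCOR corepressor, biotinylated, 7 nM | Controls: Biotin wells as high control, 0.6% DMSO wells as low control | Signal: TR-FRET, Eu(K)-anti-GST donor, streptavidin-D2 acceptor, ex 340, em 617/671 nm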
697 NFkB inh: inhibitors of the PMA/ionomycin-induced NF-kB reporter in 697 B cells. 697 B-cell NF-kB luciferase reporter, 16 h. inhibition, % at 4 µM. 330,000 compounds, 0.33% hits; in the data active = inhibition above about 35%
FGF22 binding: binders of recombinant human FGF22 by thermal shift; Q9HCT0; SYPRO orange fluorescence; percent of sucrose octasulfate shift, DMSO zero; activity (Tm shift, normalised), % at 9.99 µM; 340,000 compounds, 1.5% hits; AID 651658;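 active = mean Tm shift, scaled 0 neutral to 100 positive control, at about 1.3% or above, every replicate too, limit read from the data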
Target sequence (Q9HCT0 whole entry, looked up): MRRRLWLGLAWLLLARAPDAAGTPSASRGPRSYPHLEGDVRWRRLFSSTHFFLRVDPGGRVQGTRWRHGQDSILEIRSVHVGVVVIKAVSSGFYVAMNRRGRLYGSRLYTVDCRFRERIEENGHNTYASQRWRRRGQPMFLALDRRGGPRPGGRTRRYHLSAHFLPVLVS
NR2E3 ag-2: agonists of human NR2E3 nuclear receptor; AID 602229; CHO-S Gal4-NCOR/VP16-NR2E3 two-hybrid, luciferase; Q9Y5X4; inhibition of corepressor binding, % at 3.98 µM; 360,000 compounds, 0.35% hits;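 active = inhibition above the mean of all tested compounds plus 3 SD, cut at about 70% in these data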;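 note: higher means lower luciferase signal from less NR2E3 corepressor binding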
miR-122 sensor: miR-122 inhibition in Huh7 cells. 340,000 compounds, 0.3% hits. activation (reporter increase), % at 12.5 µM. Huh7 miR-122 Renilla luciferase sensor, 48 h; neutral wells = 0, positive control = 100;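 active = mean replicate activation score at least 90 and every replicate individually at or above 90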;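 note: higher luciferase means less miR-122 activity so hits act as miR-122 inhibitors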
697 NFkB conf: inhibitors of the PMA/ionomycin-induced NF-kB reporter in 697 B cells, retest; 697 B-cell NF-kB luciferase, 16 h; shares compounds with 697 NFkB inh; 2,000 compounds, 35% hits; inhibition, % at 4 µM; in the data active = inhibition mostly above about 28%, no sharp cut-off; inactive = mostly below about 22%
A number is an active result; - = inactive; . = not tested or not shown.

SMILES	Jurkat NFkB inh	NR2E3 ag-1	697 NFkB inh	FGF22 binding	NR2E3 ag-2	miR-122 sensor	697 NFkB conf
O=C(NC1CCCc2ccccc21)c1ccc(Br)cc1 (centres undefined)	-	-	-	-	-	-	.
COc1ccc(OC)c(C2CC(=O)Nc3cc(OC)c(OC)c(OC)c32)c1 (centres undefined)	-	-	35.2	.	-	-	43.0
Cc1noc(C)c1CSc1nc2[nH]ncc2c(=O)n1-c1ccccc1	-	-	55	.	-	-	55
Cc1nc2cc(-c3ccc(Cl)cc3)nn2c(C)c1CCC(=O)NC(C)c1ccc2c(c1)OCCO2 (centres undefined)	-	-	37	-	-	-	27
Cn1c(-c2ccccc2)cc2c3no[n+]([O-])c3ccc21	-	-	-	.	-	-	-
CC1CCN(C(=O)c2cc3nc(-c4ccccc4)cc(-c4ccccc4)n3n2)CC1	-	-	35	.	-	-	-
O=C(CCCn1c(=S)[nH]c2ccsc2c1=O)NCc1ccco1	-	-	-	.	-	-	.
COc1cc(/C=C2\COC/C(=C\c3ccc(O)c(OC)c3)C2=O)ccc1O	-	-	-	-	-	-	.
CCc1nc(N=Nc2c(O)[nH]c3ccccc23)c2c3c(sc2n1)CCC3	-	-	37	-	-	-	-
c1cncc(CNc2ncnc3sccc23)c1	-	-	-	-	-	.	.
Cc1csc(NC(=O)/C=C/c2ccc3c(c2)OCO3)n1	-	-	70	-	-	.	64
CCN1C(=O)[C@@H]2Cc3c([nH]c4ccccc34)C(c3ccc(OC)cc3)N2C1=S (some centres undefined)	-	-	-	.	-	-	-
Cc1ccc(-c2nnc(Nc3ccccc3)o2)cc1	-	-	-	-	-	-	-
CN(C)/C=C(/C(=O)c1ccc(Cl)cc1)S(C)(=O)=O	-	-	-	-	-	.	.
O=C(O/N=C(\c1ccccc1)c1ccncc1)c1ccccc1Cl	-	-	-	-	-	-	.
Clc1ccc(NC2=NCCCCC2)cc1	-	-	36	.	-	-	-
COc1cc(OC)cc(-c2cc3nc(C)c(CCC(=O)NCc4ccccc4)c(C)n3n2)c1	-	-	38	-	-	-	45
Cc1ccc(S(=O)(=O)C=CS(=O)(=O)c2ccc(C)cc2)cc1	.	.	.	-	-	-	.
O=C(O)c1ccc(N/N=C/c2ccc(-c3ccccc3Cl)o2)cc1	-	-	-	-	-	-	-
CSc1ccccc1-c1nnc(-c2ccc(C)cc2)o1	-	-	-	.	-	-	.
C[C@@H]1CN([C@H](C)CO)C(=O)c2cc(NC(=O)NC3CCCCC3)ccc2O[C@@H]1CN(C)C(=O)Nc1ccc(C(F)(F)F)cc1	.	.	.	-	.	-	.
CC(C)c1[nH]nc2c1C(c1ccco1)C(C#N)=C(N)O2 (centres undefined)	-	-	49	-	-	.	30
Cc1cccc(C)c1NC(=O)Nc1ccc(S(N)(=O)=O)cc1	-	-	-	-	-	.	.
Cc1nnc2sc(SCc3ccc(Br)cc3)nn2c1=O	-	-	37	-	-	.	-
Cc1ccc2oc(/N=C(\N)NC(=O)C3CC3)nc2c1	-	-	-	-	-	-	-
SMILES	Jurkat NFkB inh	NR2E3 ag-1	697 NFkB inh	FGF22 binding	NR2E3 ag-2	miR-122 sensor	697 NFkB conf
O=C(c1cccnc1)N1C[C@@H]2[C@H](c3ccccc31)[C@H](CO)N2C(=O)Nc1ccc(F)cc1	.	.	.	-	.	-	.
CO[C@@H]1CN(C)C(=O)c2ccc(NS(=O)(=O)c3ccccc3)cc2OC[C@H](C)N(C(=O)NC(C)C)C[C@H]1C	.	.	.	-	.	-	.
O=C(Nc1ccc([N+](=O)[O-])cc1Cl)c1cc(Cl)ccc1O	-	-	-	-	-	-	-
Cc1ccccc1-c1n[nH]c(=S)n1/N=C/c1c(C)nn(-c2ccccc2)c1C	-	-	-	.	-	-	-
Cc1ccc(N=Nc2ccc3ccccc3c2O)cc1	-	-	-	-	-	.	-
O=C(NCCCN1CCOCC1)c1cc(-c2cccs2)on1	-	-	48	-	-	.	-
C[C@H]1CN([C@@H](C)CO)C(=O)c2cc(C#CC3(O)CCCC3)cnc2O[C@H]1CN(C)C	.	.	.	-	.	-	.
COc1ccc(C(=O)O/N=C(\N)c2ccccc2)c(OC)c1	-	-	-	-	-	.	-
COc1ccccc1-c1cc(C(=O)NCCCN2CCOCC2)no1	-	-	-	-	-	.	.
S=c1[nH]nc(-c2ccccc2)n1/N=C/c1ccc(-c2ccccc2Cl)o1	-	-	-	.	-	-	-
COc1ccc(-c2[nH]nc3oc(=O)cc(C)c23)cc1	-	-	35	.	-	-	-
O=c1cc(-c2ccccc2Cl)oc2c(NS(=O)(=O)c3cc(Cl)cc(Cl)c3O)ccc(O)c12	-	-	-	.	-	-	.
COc1ccc(-n2nnnc2S(=O)(=O)CC(=O)N2CCCCC2)cc1	-	-	39	-	-	-	60
CN1C(=O)c2cc(NC(=O)c3cccs3)ccc2OC[C@H]2O[C@@H](CC(=O)O)CC[C@H]21	.	.	.	-	.	-	.
Cc1cccc(NC(=S)NC(=O)c2ccc(-c3ccccc3)cc2)n1	-	-	-	-	-	-	.
CCN(CC(=O)Nc1c(F)cccc1F)C(=O)c1ccc(C(=O)c2ccccc2)cc1	-	-	-	-	-	.	.
COc1ccc(CN2CC3(CN(C(=O)Nc4cccc(F)c4)C3)c3c([nH]c4cc(OC)ccc34)[C@H]2CO)cc1	.	.	.	-	.	.	.
O=C(NNC(=O)C12CC3CC(CC(Br)(C3)C1)C2)c1ccccc1F	-	.	44	-	-	.	43
Cc1ccc(CNC(=O)C(=O)NCCCn2ccnc2)cc1	-	-	38	-	-	.	-
Cc1cc(C2=NNC(=NC3CCCCC3)SC2)c(C)n1-c1c(C)n(C)n(-c2ccccc2)c1=O	-	-	-	-	-	-	.
CCCCOc1ccc(S(=O)(=O)NNC(=O)C2Cc3c(ccc4ccccc34)O2)cc1 (centres undefined)	-	-	-	.	-	-	.
CN(C)c1ccc(-c2nc3cc(N)ccc3o2)cc1	-	.	-	-	-	-	-
COc1ccccc1NS(=O)(=O)c1cc(C(=O)NCC2CCCO2)ccc1C (centres undefined)	-	-	-	-	-	.	.
CCCOC(=O)c1ccc(NC(=O)c2ccccc2OC)cc1	-	-	-	-	-	.	.
COc1ccccc1NC(=O)CSc1nc(N)c(C#N)cc1C#N	-	-	-	-	-	-	.
N/C(=N\OC(=O)COc1ccc(Br)cc1Cl)c1ccccn1	-	-	-	.	-	.	-
CC1CC(C(F)(F)F)n2nc(C(=O)O)cc2N1 (centres undefined)	-	-	-	.	-	-	.
Cc1cc(Cl)c(S(=O)(=O)NC(C(=O)O)C(C)C)cc1OCC(=O)NC1CCCCC1 (centres undefined)	-	-	37	.	-	-	-
CCOC(=O)c1nn(-c2ccccc2)c(C#N)c1NC(=O)c1nn(CC)cc1Br	-	-	37	.	-	-	40
C[C@H]1CN([C@@H](C)CO)S(=O)(=O)c2ccc(-c3cccnc3)cc2O[C@H]1CN(C)CC1CC1	.	.	.	-	.	-	.
